Measurements reported in ChEMBL document CHEMBL3627612, “Hirsutinolide Series Inhibit Stat3 Activity, Alter GCN1, MAP1B, Hsp105, G6PD, Vimentin, TrxR1, and Importin α-2 Expression, and Induce Antitumor Effects against Human Glioma” (J Med Chem, 2015).
Blank lines part the entries; values can stand above or below the compound they belong to. Active and inactive are the calls of the source. The calls are words filed in the database; no cut-off is given here.

Experiments:
[1] = molecular target: T1, Signal transducer and activator of transcription 1 (Mus musculus) (UniProt P42225); test: Inhibition of Stat1 dimer DNA binding activity in EGF-stimulated mouse NIH3T3 nuclear extract expressing human EGFR assessed as residual activity at 5 uM preincubated for 30 mins followed by addition of radiolabeled probe hSIE for 30 mins by EMSA
T1 sequence (whole entry): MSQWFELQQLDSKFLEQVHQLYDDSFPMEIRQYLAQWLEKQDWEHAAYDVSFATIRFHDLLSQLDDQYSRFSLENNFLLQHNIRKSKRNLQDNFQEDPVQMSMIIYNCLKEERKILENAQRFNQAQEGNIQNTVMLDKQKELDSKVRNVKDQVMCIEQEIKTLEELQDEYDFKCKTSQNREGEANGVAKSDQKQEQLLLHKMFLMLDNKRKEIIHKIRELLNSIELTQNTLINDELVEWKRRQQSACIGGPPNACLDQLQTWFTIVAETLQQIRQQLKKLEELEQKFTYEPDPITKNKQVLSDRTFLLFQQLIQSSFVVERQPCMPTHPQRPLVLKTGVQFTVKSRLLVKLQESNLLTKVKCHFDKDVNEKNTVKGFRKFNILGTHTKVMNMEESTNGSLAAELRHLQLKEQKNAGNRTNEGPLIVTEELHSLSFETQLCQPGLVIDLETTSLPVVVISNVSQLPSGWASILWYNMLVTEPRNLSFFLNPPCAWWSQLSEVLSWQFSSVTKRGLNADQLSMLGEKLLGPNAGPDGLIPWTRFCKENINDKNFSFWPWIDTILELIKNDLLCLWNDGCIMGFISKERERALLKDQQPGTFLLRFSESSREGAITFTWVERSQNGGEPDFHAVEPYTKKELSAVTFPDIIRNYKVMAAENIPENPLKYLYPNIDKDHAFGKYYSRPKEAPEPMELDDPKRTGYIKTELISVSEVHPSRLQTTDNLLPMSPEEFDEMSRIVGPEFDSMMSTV

NIH3T3 = test: Inhibition of Stat5 dimer DNA binding activity in EGF-stimulated mouse NIH3T3 nuclear extract expressing human EGFR at 5 uM preincubated for 30 mins followed by addition of radiolabeled probe MGFe for 30 mins by EMSA; type: cell-free
[2] = molecular target: Signal transducer and activator of transcription 3 (Mus musculus) (UniProt P42227); test: Inhibition of Stat3 dimer DNA binding activity in mouse NIH3T3/vSrc nuclear extract at 5 uM preincubated for 30 mins followed by addition of radiolabeled probe hSIE for 30 mins by EMSA
Sequence of Signal transducer and activator of transcription 3 (Mus musculus) (P42227 whole entry): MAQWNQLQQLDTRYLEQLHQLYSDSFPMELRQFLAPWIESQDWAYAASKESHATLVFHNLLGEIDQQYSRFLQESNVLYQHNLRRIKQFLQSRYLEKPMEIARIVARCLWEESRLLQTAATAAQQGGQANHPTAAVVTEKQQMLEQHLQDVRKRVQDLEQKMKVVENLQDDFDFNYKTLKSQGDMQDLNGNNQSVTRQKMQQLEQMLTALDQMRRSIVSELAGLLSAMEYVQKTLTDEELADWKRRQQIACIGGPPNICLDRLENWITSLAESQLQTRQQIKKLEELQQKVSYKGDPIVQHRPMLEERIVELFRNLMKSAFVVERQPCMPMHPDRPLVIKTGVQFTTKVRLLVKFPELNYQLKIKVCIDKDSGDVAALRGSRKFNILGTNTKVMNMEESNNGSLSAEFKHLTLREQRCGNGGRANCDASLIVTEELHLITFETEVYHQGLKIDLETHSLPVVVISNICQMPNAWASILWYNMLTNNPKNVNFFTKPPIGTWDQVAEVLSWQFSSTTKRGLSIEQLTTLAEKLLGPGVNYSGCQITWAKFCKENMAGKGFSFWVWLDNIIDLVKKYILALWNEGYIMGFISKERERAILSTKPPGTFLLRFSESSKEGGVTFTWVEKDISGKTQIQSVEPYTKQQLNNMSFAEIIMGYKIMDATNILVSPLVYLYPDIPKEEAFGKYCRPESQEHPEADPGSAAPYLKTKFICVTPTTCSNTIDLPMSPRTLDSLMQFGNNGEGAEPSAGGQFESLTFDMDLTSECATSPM

[3] = molecular target: T1, Signal transducer and activator of transcription 1 (Mus musculus); test: Inhibition of Stat1 dimer DNA binding activity in EGF-stimulated mouse NIH3T3 nuclear extract expressing human EGFR at 5 uM preincubated for 30 mins followed by addition of radiolabeled probe hSIE for 30 mins by EMSA
SF-295 = test: Antiproliferative activity against human SF295 cells at 5 uM for 72 hrs by cyquant assay; type: functional, cell-based
[4] = molecular target: Signal transducer and activator of transcription 3 (Homo sapiens, UniProt P40763); test: Inhibition of Stat3 activity in human U251MG cells assessed as phosphorylated Stat3 level at 5 uM after 0.5 to 24 hrs by immunoblot analysis; type: cell-based; conditions: U-251
Sequence of Signal transducer and activator of transcription 3 (P40763 whole entry): as the sequence (P42227 whole entry) above, with D760E counted along it
How it was run: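 U251MG cells treated with 5 μM compound for 0–24 h, or with 0–5 μM for 2 h. Whole-cell lysates immunoblotted for pStat3, Stat3, GAPDH. Control was 0.025% DMSO-treated cells.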

[5] = molecular target: Signal transducer and activator of transcription 3 (Mus musculus) (UniProt P42227); test: Inhibition of Stat3 dimer DNA binding activity in EGF-stimulated mouse NIH3T3 nuclear extract expressing human EGFR assessed as residual activity at 5 uM preincubated for 30 mins followed by addition of radiolabeled probe hSIE for 30 mins by EMSA
[6] = Cytotoxicity against mouse NIH/3T3 cells at 5uM after 72 hrs by cyquant cells; type: cell-based; conditions: nih3t3, 72 h
How it was run: (§1)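 CyQuant proliferation assay after 72 h compound exposure of cultured cells; relative viability normalized to DMSO-treated control; IC50 values derived. Glioma lines grown in RPMI or DMEM with 10% FBS and 1% nonessential amino acids.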

U-251 [7] = test: Antiproliferative activity against human U251MG cells at 5 uM for 72 hrs by cyquant assay; type: functional; how it was run: as §1
[8] = molecular target: Signal transducer and activator of transcription 1/ 3 (Mus musculus) (UniProt P42227+P42225); test: Inhibition of Stat1:Stat3 dimer DNA binding activity in EGF-stimulated mouse NIH3T3 nuclear extract expressing human EGFR assessed as residual activity at 5 uM preincubated for 30 mins followed by addition of radiolabeled probe hSIE for 30 mins by EMSA; type: cell-free
MDA-MB-231 = test: Antiproliferative activity against human MDA-MB-231 cells at 5 uM for 72 hrs by cyquant assay; type: functional, cell-based
U-251 [9] = test: Induction of apoptosis in human U251MG cells assessed as PARP level at 0.5 to 10 nM after 24 to 48 hrs by immunoblot analysis; type: functional, cell-based
How it was run: (§2)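 U251MG human glioma cells (RPMI or DMEM, 10% FBS, 1% nonessential amino acids) treated for 24 or 48 h, with paclitaxel or staurosporine run alongside. Whole-cell lysates were prepared and analysed by SDS-PAGE and immunoblotting, probing for PARP and caspase 3 cleavage as apoptosis markers.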

U-251 [10] = test: Induction of apoptosis in human U251MG cells assessed as cleaved caspase 3 level at 0.5 to 10 nM after 24 to 48 hrs by immunoblot analysis; type: functional, cell-based; how it was run: as §2
U-251 [11] = test: Antimitotic activity in human U251MG cells assessed as defect in chromatid structure at 0.1 uM after 15 hrs confocal microscopic analysis; type: functional, cell-based
How it was run: (§3)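 U251MG on coverslips synchronized by double thymidine block (2 mM), released 9 h, treated 15 h (8 μM; paclitaxel 100 nM). Fixed 4% paraformaldehyde, digitonin-permeabilized, BSA-blocked, stained for β-tubulin and MAP1B with DAPI counterstain; chromatid structure and segregation scored by confocal microscopy.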

U-251 [12] = test: Induction of apoptosis in human U251MG cells assessed as PARP level at […] after 24 to 48 hrs by immunoblot analysis; type: functional, cell-based
U-251 [13] = test: Induction of apoptosis in human U251MG cells assessed as cleaved caspase-3 level at […] after 24 to 48 hrs by immunoblot analysis; type: functional, cell-based
U-251 [14] = test: Antimitotic activity in human U251MG cells assessed as defect in sister chromatid segragation at 0.1 uM after 15 hrs confocal microscopic analysis; type: functional, cell-based; how it was run: as §3

- Activity [1]: 61%
- inhibition (NIH3T3): inactive
- inhibition [2]: Active
- inhibition [3]: inactive
- inhibition [4]: Active
- Activity [5]: 63%
- Activity [8]: 71%
Structure (SMILES): C/C=C(/C)C(=O)O[C@H]1C[C@@H](C)[C@]2(O)CC[C@](C)(/C=C3/OC(=O)C(CO)=C31)O2
- inhibition (SF-295): inactive
- Activity [6]: Non-toxic
- inhibition (U-251 [7]): Active
- inhibition (MDA-MB-231): inactive

Structure (SMILES): CN[C@@H]1C[C@H]2O[C@@](C)([C@@H]1OC)n1c3ccccc3c3c4c(c5c6ccccc6n2c5c31)C(=O)NC4
- Activity (U-251 [9]): Active
- Activity (U-251 [10]): Active

Structure (SMILES): CC(=O)O[C@H]1C(=O)[C@@]2(C)[C@H]([C@H](OC(=O)c3ccccc3)[C@]3(O)C[C@H](OC(=O)[C@H](O)[C@@H](NC(=O)c4ccccc4)c4ccccc4)C(C)=C1C3(C)C)[C@]1(OC(C)=O)CO[C@@H]1C[C@@H]2O
- Activity (U-251 [11]): Active
- Activity (U-251 [12]): Active
- Activity (U-251 [13]): Active
- Activity (U-251 [14]): Active
